# Columns and labels:
# Neutrophil [1] = test: Inhibition of fMLP/CB-induced superoxide anion production in human neutrophils assessed as SOD-based ferricytochrome c reduction assay; type: functional, cell-based
# Summary of the method: (§1)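 Isolated human neutrophils stimulated with fMLP plus cytochalasin B. Superoxide measured as SOD-inhibitable ferricytochrome c reduction. Azurophilic degranulation measured as elastase release. IC50, the concentration giving 50% inhibition, calculated by computer; mean ± SEM, n = 3–5; Student's t test.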
# Neutrophil [2] = test: Inhibition of fMLP/CB-induced elastase release in human neutrophils; type: functional, cell-based; summary of the method: as §1
SMILES,IC50 (Neutrophil [1]) [µM],IC50 (Neutrophil [2]) [µM]
COC1=CC(=O)[C@]2(C)C(=O)[C@@]1(CCC(=O)c1ccccc1)[C@H]1c3c(cc(O)c(C)c3OC)O[C@]2(c2ccccc2)[C@@H]1O,> 10,> 10
COC1=CC(=O)C(C)=C2O[C@]3(c4ccccc4)Oc4cc(O)c(C)c(OC)c4[C@@H]([C@H]3O)[C@]12CCC(=O)c1ccccc1,3.1,4.5
O=c1cc(N2CCOCC2)oc2c(-c3ccccc3)cccc12 [LY-294002],0.4,1.5
COC1=C(CCC(=O)c2ccccc2)C(=O)[C@@H]2C(=O)[C@H]1[C@H]1c3c(cc(O)c(C)c3OC)O[C@]2(c2ccccc2)[C@@H]1O,> 10,> 10
